Experimental data as given in paper PMC12394899 (RSC Medicinal Chemistry, 2025).

Legend:
MDA-MB-231 cells = assay: MTT assay, MDA-MB-231; format: cell-based; settings: Homo sapiens, MDA-MB-231, 48 h, read-out: MTT IC50
Procedure, shortened: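 TNBC cells maintained in DMEM with 10% FBS at 37 °C, 5% CO2. About 10 000 cells/well seeded and exposed to test compound at 0.5–80 μM for 48 h, with 0.1% DMSO medium as control. MTT (1 mg mL−1) added for 4 h at 37 °C. Formazan dissolved in DMSO for 30 min at room temperature. Absorbance read at 540 nm.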

[1] = target: T1, rat α2,3-O-sialyltransferase ST3GAL1 (Rattus norvegicus, UniProt Q6H8N0); settings: cited from earlier work
T1 sequence (Q6H8N0 1-340): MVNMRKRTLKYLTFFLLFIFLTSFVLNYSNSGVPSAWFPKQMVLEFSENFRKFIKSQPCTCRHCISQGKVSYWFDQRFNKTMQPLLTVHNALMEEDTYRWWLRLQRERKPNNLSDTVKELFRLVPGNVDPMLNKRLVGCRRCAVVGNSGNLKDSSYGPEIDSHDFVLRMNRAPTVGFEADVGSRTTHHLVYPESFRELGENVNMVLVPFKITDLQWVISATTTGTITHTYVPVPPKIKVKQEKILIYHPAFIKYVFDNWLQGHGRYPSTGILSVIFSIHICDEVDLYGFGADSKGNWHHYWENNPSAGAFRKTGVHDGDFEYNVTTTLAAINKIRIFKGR

IC50 (MDA-MB-231 cells) [µM]	SMILES	ST3GAL1 % Inhibition at 500 μM [1] [%]
40 to 80	c1ccc2c(Cc3c[nH]c4ccccc34)c[nH]c2c1 [3,3′-DIM, 3,3′-diindolylmethane]	–
–	C[C@H](CCC(=O)O)[C@H]1CC[C@H]2[C@@H]3CC[C@@H]4C[C@H](O)CC[C@]4(C)[C@H]3CC[C@]12C [LCA, Lithocholic acid]	53
